Consider ten compounds from ChEMBL document CHEMBL1154891, “Cytotoxic acylphloroglucinol derivatives from the twigs of Garcinia cowa” (J Nat Prod, 2010).

A short description of data set [1]: Cytotoxicity against human CCD-18Co cells at 5 uM after 24 hrs by MTT assay. It counts as cell-based. The method, boiled down:
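CCD-18Co colon fibroblasts grown in MEM with 10% FBS and HEPES at 37 °C, 5% CO2, seeded overnight at 7 × 10^3 cells/well. MTT added for 3 h at 37 °C, formazan dissolved in DMSO, A570 read with 620 nm background subtraction. Untreated = 100%. Triplicate, ≥3 independent experiments, mean + SEM.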

Data set [2] is described as follows: Cytotoxicity against human CCD-18Co cells at 5 uM after 24 hrs by MTT assay.
The test system of data set [3] is HT-29. The data set is described as follows: Cytotoxicity against human HT-29 cells at 5 uM after 24 hrs by MTT assay. Format: functional.
Another data set deals with HCT-116. In words: Cytotoxicity against human HCT116 cells at 5 uM after 24 hrs by MTT assay. Format: functional, cell-based.
Data set [4] concerns HT-29. The data set is described as follows: Cytotoxicity against human HT-29 cells after 24 hrs by MTT assay. It counts as functional, cell-based. The conditions noted are these: HT-29, 24 h. The method, boiled down:
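MTT read-out: 3 h at 37 °C, DMSO solubilization, A570 with 620 nm background. Viability relative to untreated control; IC50 derived. Cisplatin in saline run in parallel as positive control. Mean + SEM.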

Molecules are shown by their SMILES. Active and inactive are the calls of the source. The calls are words filed in the database; no cut-off is given here.

`CC(C)=CCC/C(C)=C/C[C@@H]1C[C@]2(CC=C(C)C)C(=O)[C@@](CC=C(C)C)(C(=O)C(C(=O)c3cccc(O)c3)=C2O)[C@@]1(C)CCC=C(C)C` [GARCICOWIN B]: the Activity entry in data set [1] and in data set [2] was “Non-toxic” throughout.

On to `C=C(C)[C@@H]1C[C@]23C[C@@H](CC=C(C)C)C(C)(C)[C@](CC=C(C)C)(C(=O)C(C(=O)c4ccc(O)c(O)c4)=C2O[C@H]1C=C(C)C)C3=O` [GARCICOWIN D], for which the Activity result in data set [1] was “Non-toxic”; in data set [2], “Non-toxic”; in the data set on HT-29 [3] it was 57.7%.

Take `CC(C)=CCC/C(C)=C/C[C@@H]1C[C@]2(CC=C(C)C)C(=O)[C@@](CC=C(C)C)(C(=O)C(C(=O)c3ccc(O)c(O)c3)=C2O)[C@@]1(C)CCC=C(C)C` [OBLONGIFOLIN C]: the result in the data set on HCT-116 and with HT-29 [3] was Active. In addition, the Activity result in data set [1] and in data set [2] was “Non-toxic” throughout.

For the compound `CC(C)=CCC/C(C)=C/C[C@H]1C[C@]2(C/C=C(\C)CCC=C(C)C)C(=O)[C@@](CC=C(C)C)(C(=O)C(C(=O)c3ccc(O)c(O)c3)=C2O)C1(C)C` [OBLONGIFOLIN D], the result with HCT-116 and with HT-29 [3] was inactive. Moreover, the Activity result in data set [1] and in data set [2] was “Non-toxic” in each case.

For `CC(C)=CCC/C(C)=C/C[C@@H]1C[C@]2(CC=C(C)C)C(=O)[C@@](CC=C(C)C)(C(=O)C(C(=O)c3ccc(O)c(O)c3)=C2O)C1(C)C` [OBLONGIFOLIN B], the outcome with HCT-116 and in the data set with HT-29 [3] was Active. The Activity result in data set [1] and in data set [2] was “Non-toxic” throughout.

As to `C=C(C)[C@@H]1C[C@]23C[C@H](CC=C(C)C)C(C)(C)[C@](CC=C(C)C)(C(=O)C(C(=O)c4ccc(O)c(O)c4)=C2O[C@H]1C=C(C)C)C3=O` [GARCINIALIPTONE B], the Activity result in data set [1] is recorded as “Non-toxic”; in data set [2], “Non-toxic”; in the data set on HT-29 [3], 73.8%.

`CC(C)=CCC/C(C)=C/C[C@@H]1C[C@@]2(C/C=C(\C)CCC=C(C)C)C(=O)[C@](CC=C(C)C)(C(=O)C(C(=O)c3ccc(O)c(O)c3)=C2O)C1(C)C` [GUTTIFERONE B]: the result in the data set on HCT-116 and in the data set with HT-29 [3] was Active. The Activity result in data set [1] and in data set [2] was “Non-toxic” each time.

On to `CC(C)=CC[C@@H]1C[C@@]23C[C@@H](CC=C(C)C)C(C)(C)[C@](CC=C(C)C)(C(=O)C(C(=O)c4ccc(O)c(O)c4)=C2OC1(C)C)C3=O`, for which the IC50 in the data set on HT-29 [4] is 5.1 µM. In addition, the outcome in the data set with HCT-116 and with HT-29 [3] was Active. Further, the Activity entry in data set [1] and in data set [2] was “Non-toxic” each time.

Turning to `CC(C)=CCC/C(C)=C/C[C@H]1CC(C)(C)OC2=CC(=O)[C@]3(CC=C(C)C)C(=O)[C@@]21CC[C@]3(C)CCC=C(C)C` [GARCICOWIN A], the Activity entry in data set [1] and in data set [2] was “Non-toxic” each time.

As to `CC(C)=CC[C@H]1C[C@@]23C[C@@H](CC=C(C)C)C(C)(C)[C@@](CC=C(C)C)(C(=O)C(C(=O)c4ccc(O)c(O)c4)=C2OC1(C)C)C3=O` [CAMBOGIN], the result with HCT-116 and in the data set on HT-29 [3] was Active. The Activity result in data set [1] and in data set [2] was “Non-toxic” in each case.
